Values after ≈ are worked out from the molar mass of the structure shown.
Experiments:
Trichophyton rubrum = experiment: In vitro evaluation of minimum inhibitory concentration against Trichophyton rubrum 90; assay type: functional; details: Trichophyton rubrum; read-out: MIC
In short: (§1)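 Stocks are 800 μg/mL in 50% ethanol. Each plate gets 10 μL of inoculum at 10^5 cfu/mL. Incubation at 25 °C, 48 h for yeasts and 120 h for dermatophytes and molds. Organisms are ATCC strains or clinical isolates.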

Candida albicans [1] = experiment: Evaluation of In vitro antifungal activity against Candida albicans 406 by broth macro dilution method; assay type: functional
In short: (§2)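 Yeast MIC and MFC by broth macrodilution per NCCLS M27-P in RPMI-1640 buffered with 0.165 M MOPS. Fluconazole in sterile water, other drugs in DMSO. C. parapsilosis ATCC 22019 is the reference strain in each run. MIC is the lowest concentration with turbidity ≤ the 80% inhibition standard. For MFC, 0.04 mL from clear tubes is plated on Sabouraud agar; MFC is the lowest concentration giving ≤1 colony.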

Mus sp. [2] = experiment: In vivo evaluation of % survival rate after peroral administration on 7th day at dose 1 mg/kg; assay type: functional; details: route oral, 1 mg/kg
Candida parapsilosis [3] = experiment: Evaluation of In vitro antifungal activity against Candida parapsilosis C292 by broth macro dilution method; assay type: functional; details: Lodderomyces parapsilosis; in short: as §2
Aspergillus flavus = experiment: In vitro evaluation of minimum inhibitory concentration against Aspergillus flavus 19; assay type: functional; details: Aspergillus flavus; read-out: MIC; in short: as §1
Mus sp. [4] = experiment: In vivo evaluation of % survival rate after peroral administration on 9th day at dose 1 mg/kg; assay type: functional; details: route oral, 1 mg/kg
Candida albicans [5] = experiment: Evaluation of In vitro antifungal activity against Candida albicans 31 by broth macro dilution method; assay type: functional; in short: as §2
Mus sp. [6] = experiment: In vivo evaluation of % survival rate after peroral administration on 3rd day at dose 0.5 mg/kg; assay type: functional; details: route oral
Candida albicans [7] = experiment: Evaluation of In vitro antifungal activity against Candida albicans 76 by broth macro dilution method; assay type: functional; in short: as §2
[8] = system: Meyerozyma guilliermondii; experiment: In vitro evaluation of minimum inhibitory concentration against Candida guilliermondii 26; assay type: functional; details: Meyerozyma guilliermondii; read-out: MIC; in short: as §1
Cryptococcus neoformans [9] = experiment: Evaluation of In vitro antifungal activity against Cryptococcus neoformans 87 by broth macro dilution method; assay type: functional; in short: as §2
Candida albicans [10] = experiment: Evaluation of In vitro antifungal activity against Candida albicans 60 by broth macro dilution method
Candida parapsilosis [11] = experiment: Evaluation of In vitro antifungal activity against Candida parapsilosis ATCC 22019 by broth macro dilution method; assay type: functional; details: Lodderomyces parapsilosis; in short: as §2
Trichophyton benhamiae = experiment: In vitro evaluation of minimum inhibitory concentration against Trichophyton mentagrophytes 23; assay type: functional, Arthroderma benhamiae; details: Trichophyton benhamiae; read-out: MIC; in short: as §1
Nannizzia gypsea = experiment: In vitro evaluation of minimum inhibitory concentration against Microsporum gypseum 22; assay type: functional; details: Nannizzia gypsea; read-out: MIC; in short: as §1
Kluyveromyces marxianus [12] = experiment: Evaluation of In vitro antifungal activity against yeasts by broth macro dilution method; assay type: functional; in short: as §2
Pichia kudriavzevii [13] = experiment: Evaluation of In vitro antifungal activity against Candida krusei C64 by broth macro dilution method; assay type: functional; in short: as §2
Pichia kudriavzevii [14] = experiment: In vitro evaluation of minimum inhibitory concentration against Candida krusei 70; assay type: functional; details: Pichia kudriavzevii; read-out: MIC; in short: as §1
Candida albicans [15] = experiment: Evaluation of […] antifungal activity against Candida albicans 60 by broth macro dilution method; assay type: functional; in short: as §2
Candida tropicalis [16] = experiment: Evaluation of In vitro antifungal activity against Candida tropicalis 50 by broth macro dilution method; assay type: functional; in short: as §2
Mus sp. [17] = experiment: In vivo evaluation of % survival rate after peroral administration on 9th day at dose 0.5 mg/kg; assay type: functional; details: Mus sp., po
Candida parapsilosis [18] = experiment: Evaluation of In vitro antifungal activity against Candida parapsilosis ATCC 141095 by broth macro dilution method; assay type: functional; details: Lodderomyces parapsilosis; in short: as §2
Mus musculus = experiment: In vivo evaluation of % survival rate after peroral administration on 7th day at dose 0.5 mg/kg; assay type: functional; details: Mus musculus, po
Candida albicans [19] = experiment: Evaluation of In vitro antifungal activity against Candida albicans 2.01 by broth macro dilution method; assay type: functional; in short: as §2
Candida parapsilosis [20] = experiment: In vitro evaluation of minimum inhibitory concentration against Candida parapsilosis 61; assay type: functional; details: Lodderomyces parapsilosis; read-out: MIC; in short: as §1
Candida albicans [21] = experiment: Evaluation of In vitro antifungal activity against Candida albicans C56 by broth macro dilution method; assay type: functional; in short: as §2
Candida albicans [22] = experiment: In vitro evaluation of minimum inhibitory concentration against Candida albicans 76; assay type: functional; in short: as §1
Candida parapsilosis [23] = experiment: Evaluation of In vitro antifungal activity against Candida parapsilosis 2.07 by broth macro dilution method; assay type: functional; details: Lodderomyces parapsilosis; in short: as §2
Kluyveromyces marxianus [24] = experiment: Evaluation of In vitro antifungal activity against Candida pseudotropicalis ATCC 28838 by broth macro dilution method; assay type: functional; in short: as §2
Microsporum canis = experiment: In vitro evaluation of minimum inhibitory concentration against Microsporum canis 47; assay type: functional; details: Microsporum canis; read-out: MIC; in short: as §1
Mus sp. [25] = experiment: In vivo evaluation of % survival rate after peroral administration on 3rd day at dose 1 mg/kg; assay type: functional; details: Mus sp., po
Mus sp. [26] = experiment: In vivo evaluation of % survival rate after peroral administration on 5th day at dose 1 mg/kg; assay type: functional; details: Mus sp., po
Cryptococcus neoformans [27] = experiment: Evaluation of In vitro antifungal activity against Cryptococcus neoformans 74 by broth macro dilution method; assay type: functional; in short: as §2
Pichia kudriavzevii [28] = experiment: Evaluation of In vitro antifungal activity against Candida krusei 70 by broth macro dilution method; assay type: functional; in short: as §2
Mus sp. [29] = experiment: In vivo evaluation of % survival rate after peroral administration on 5th day at dose 0.5 mg/kg; assay type: functional; details: route oral
[30] = system: Meyerozyma guilliermondii; experiment: Evaluation of In vitro antifungal activity against Candida guilliermondii 26 by broth macro dilution method; assay type: functional; in short: as §2
Aspergillus niger = experiment: In vitro evaluation of minimum inhibitory concentration against Aspergillus niger 18; assay type: functional; details: Aspergillus niger; read-out: MIC; in short: as §1
Candida albicans [31] = experiment: Evaluation of In vitro antifungal activity against Candida albicans ATCC 10231 by broth macro dilution method; assay type: functional; in short: as §2
Nakaseomyces glabratus = experiment: Evaluation of In vitro antifungal activity against Torulopsis glabrata 78 by broth macro dilution method; assay type: functional; in short: as §2
Candida parapsilosis [32] = experiment: Evaluation of In vitro antifungal activity against Candida parapsilosis C74 by broth macro dilution method; assay type: functional; details: Lodderomyces parapsilosis; in short: as §2
Candida tropicalis [33] = experiment: Evaluation of In vitro antifungal activity against Candida tropicalis 2.11 by broth macro dilution method; assay type: functional; in short: as §2
Aspergillus fumigatus = experiment: In vitro evaluation of minimum inhibitory concentration against Aspergillus fumigatus 33; assay type: functional; details: Aspergillus fumigatus; read-out: MIC; in short: as §1
Candida albicans [34] = experiment: Evaluation of In vitro antifungal activity against Candida albicans C52 by broth macro dilution method; assay type: functional; in short: as §2

Question: Which results are given for `C[C@H]1N(C(=O)c2ccc(C(F)(F)F)cc2)C[C@H](O)O[C@@]1(Cn1cncn1)c1ccc(F)cc1F` (stereo in doubt; (-)-39a)?
Answer: MIC (Trichophyton rubrum): 40 µg/mL (≈ 82.9 µM); MFC (Candida albicans [1]): > 64 µg/mL; MIC (Candida albicans [1]): 1 µg/mL (≈ 2.07 µM); Survival (Mus sp. [2]): 100%; MFC (Candida parapsilosis [3]): > 64 µg/mL; MIC (Candida parapsilosis [3]): 8 µg/mL (≈ 16.6 µM); MIC (Aspergillus flavus): > 80 µg/mL; Survival (Mus sp. [4]): 100%; MFC (Candida albicans [5]): > 64 µg/mL; MIC (Candida albicans [5]): 0.5 µg/mL (≈ 1.04 µM); survival at 0.5 mg/kg (Mus sp. [6]): 100%; MFC (Candida albicans [7]): > 64 µg/mL; MIC (Candida albicans [7]): 1 µg/mL (≈ 2.07 µM); MIC [8]: 80 µg/mL (≈ 166 µM); MFC (Cryptococcus neoformans [9]): > 64 µg/mL; MIC (Cryptococcus neoformans [9]): 4 µg/mL (≈ 8.29 µM); MFC (Candida albicans [10]): > 64 µg/mL; MFC (Candida parapsilosis [11]): 32 µg/mL (≈ 66.3 µM); MIC (Candida parapsilosis [11]): 16 µg/mL (≈ 33.2 µM); MIC (Trichophyton benhamiae): > 80 µg/mL; MIC (Nannizzia gypsea): 80 µg/mL (≈ 166 µM); MIC (Kluyveromyces marxianus [12]): 0.5 µg/mL (≈ 1.04 µM); MFC (Pichia kudriavzevii [13]): > 64 µg/mL; MIC (Pichia kudriavzevii [13]): > 64 µg/mL; MIC (Pichia kudriavzevii [14]): > 80 µg/mL; MIC (Candida albicans [15]): 1 µg/mL (≈ 2.07 µM); MFC (Candida tropicalis [16]): > 64 µg/mL; MIC (Candida tropicalis [16]): > 64 µg/mL; survival at 0.5 mg/kg (Mus sp. [17]): 40%; MFC (Candida parapsilosis [18]): > 64 µg/mL; MIC (Candida parapsilosis [18]): > 64 µg/mL; survival at 0.5 mg/kg (Mus musculus): 80%; MFC (Candida albicans [19]): > 64 µg/mL; MIC (Candida albicans [19]): 2 µg/mL (≈ 4.15 µM); MIC (Candida parapsilosis [20]): 40 µg/mL (≈ 82.9 µM); MFC (Candida albicans [21]): > 64 µg/mL; MIC (Candida albicans [21]): 1 µg/mL (≈ 2.07 µM); MIC (Candida albicans [22]): 10 µg/mL (≈ 20.7 µM); MFC (Candida parapsilosis [23]): > 64 µg/mL; MIC (Candida parapsilosis [23]): 4 µg/mL (≈ 8.29 µM); MFC (Kluyveromyces marxianus [24]): 64 µg/mL (≈ 133 µM); MIC (Microsporum canis): 40 µg/mL (≈ 82.9 µM); survival at 1 mg/kg (Mus sp. [25]): 100%; survival at 1 mg/kg (Mus sp. [26]): 100%; MFC (Cryptococcus neoformans [27]): 2 µg/mL (≈ 4.15 µM); MIC (Cryptococcus neoformans [27]): 0.25 µg/mL (≈ 0.518 µM); MFC (Pichia kudriavzevii [28]): > 64 µg/mL; MIC (Pichia kudriavzevii [28]): > 64 µg/mL; survival at 0.5 mg/kg (Mus sp. [29]): 100%; MFC [30]: > 64 µg/mL; MIC [30]: 32 µg/mL (≈ 66.3 µM); MIC (Aspergillus niger): > 80 µg/mL; MFC (Candida albicans [31]): > 64 µg/mL; MIC (Candida albicans [31]): 0.5 µg/mL (≈ 1.04 µM); MFC (Nakaseomyces glabratus): > 64 µg/mL; MIC (Nakaseomyces glabratus): > 64 µg/mL; MFC (Candida parapsilosis [32]): 32 µg/mL (≈ 66.3 µM); MIC (Candida parapsilosis [32]): 2 µg/mL (≈ 4.15 µM); MFC (Candida tropicalis [33]): > 64 µg/mL; MIC (Candida tropicalis [33]): 64 µg/mL (≈ 133 µM); MIC (Aspergillus fumigatus): 80 µg/mL (≈ 166 µM); MFC (Candida albicans [34]): > 64 µg/mL; MIC (Candida albicans [34]): 0.5 µg/mL (≈ 1.04 µM)

From ChEMBL document CHEMBL1128448, “Synthesis and antifungal activity of new azole derivatives containing an N-acylmorpholine ring” (1995)
